Assay results as given in ChEMBL document CHEMBL3616442, “Unconventional Knoevenagel-type indoles: Synthesis and cell-based studies for the identification of pro-apoptotic agents” (Eur J Med Chem, 2015).

Experiments:
[1] = Growth inhibition of human MOLT4 cells after 48 hrs by sulforhodamine B assay; assay type: functional; conditions: MOLT-4, 48 h
Procedure, shortened: (§1)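 NCI 60-cell-line screen. Compounds tested at five 10-fold dilutions from 10^-4 to 10^-8 M. Cells exposed for the last 48 h of a 72 h incubation, growth estimated by sulforhodamine B protein assay. GI50 is the concentration giving 50% growth inhibition. Values beyond the tested range are expressed as greater or lesser than the extreme concentration.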

A549 = assay: Growth inhibition of human A549 cells after 48 hrs by sulforhodamine B assay; assay type: functional; conditions: A549, 48 h; procedure, shortened: as §1
[2] = Growth inhibition of human EKVX cells after 48 hrs by sulforhodamine B assay; assay type: functional; procedure, shortened: as §1
HOP-62 = assay: Growth inhibition of human HOP62 cells after 48 hrs by sulforhodamine B assay; assay type: functional; conditions: HOP-62, 48 h; procedure, shortened: as §1
NCI-H226 = assay: Growth inhibition of human NCI-H226 cells after 48 hrs by sulforhodamine B assay; assay type: functional; conditions: NCI-H226, 48 h; procedure, shortened: as §1
[3] = Growth inhibition of human HCC2998 cells after 48 hrs by sulforhodamine B assay; assay type: functional; conditions: HCC 2998, 48 h; procedure, shortened: as §1
HCT-15 = assay: Growth inhibition of human HCT15 cells after 48 hrs by sulforhodamine B assay; assay type: functional; conditions: HCT-15, 48 h; procedure, shortened: as §1
[4] = Growth inhibition of human LOXIMVI cells after 48 hrs by sulforhodamine B assay; assay type: functional; conditions: LOX IMVI; procedure, shortened: as §1
MDA-MB-435 = assay: Growth inhibition of human MDA-MB-435 cells after 48 hrs by sulforhodamine B assay; assay type: functional; conditions: MDA-MB-435, 48 h; procedure, shortened: as §1
SK-MEL-28 [5] = assay: Growth inhibition of human SK-MEL-28 cells after 48 hrs by sulforhodamine B assay; assay type: functional; conditions: SK-MEL-28, 48 h
OVCAR-3 = assay: Growth inhibition of human OVCAR3 cells after 48 hrs by sulforhodamine B assay; assay type: functional; conditions: OVCAR-3, 48 h; procedure, shortened: as §1
[6] = Growth inhibition of human RXF393 cells after 48 hrs by sulforhodamine B assay; assay type: functional; conditions: RXF 393, 48 h
SN12C = assay: Growth inhibition of human SN12C cells after 48 hrs by sulforhodamine B assay; assay type: functional
TK-10 = assay: Growth inhibition of human TK10 cells after 48 hrs by sulforhodamine B assay; assay type: functional; conditions: TK-10, 48 h
MCF7 [7] = assay: Growth inhibition of human MCF7 cells after 48 hrs by sulforhodamine B assay; assay type: functional; conditions: MCF7, 48 h; procedure, shortened: as §1
MDA-MB-231 = assay: Growth inhibition of human MDA-MB-231 cells after 48 hrs by sulforhodamine B assay; assay type: functional; conditions: MDA-MB-231, 48 h; procedure, shortened: as §1
[8] = Growth inhibition of human Hs 578T cells after 48 hrs by sulforhodamine B assay; assay type: functional; procedure, shortened: as §1
MDA-MB-468 = assay: Growth inhibition of human MDA-MB-468 cells after 48 hrs by sulforhodamine B assay; assay type: functional; conditions: MDA-MB-468, 48 h; procedure, shortened: as §1
CCRF-CEM = assay: Cytotoxicity against human CCRF-CEM cells after 96 hrs by MTT assay; assay type: functional, cell-based
Procedure, shortened: (§2)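 ATCC cell lines, mycoplasma-free by Hoechst staining. Haematological lines in RPMI-1640, solid-tumour and normal fibroblast lines in their own media, all with 10% FCS and antibiotics, at 37 °C in 5% CO₂. Compounds added as serial dilutions from a 100 mM DMSO stock diluted in medium. Viability by MTT after 96 h at 37 °C. Mean ± SD of three independent determinations.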

WIL2-NS = assay: Cytotoxicity against human WIL2-NS cells after 96 hrs by MTT assay; assay type: functional, cell-based; procedure, shortened: as §2
CCRF-SB = assay: Cytotoxicity against human CCRF-SB cells after 96 hrs by MTT assay; assay type: functional, cell-based; procedure, shortened: as §2
MRC5 = assay: Cytotoxicity against human MRC5 cells after 96 hrs by MTT assay; assay type: cell-based; conditions: MRC5, 96 h; procedure, shortened: as §2
[9] = Cytotoxicity against human CRL7065 cells after 96 hrs by MTT assay; assay type: cell-based; conditions: CRL-7065, 96 h; procedure, shortened: as §2
SK-MEL-28 [10] = assay: Cytotoxicity against human SK-MEL-28 cells after 96 hrs by MTT assay; assay type: functional, cell-based; conditions: SK-MEL-28, 96 h; procedure, shortened: as §2
[11] = Cytotoxicity against human SKMES1 cells after 96 hrs by MTT assay; assay type: functional, cell-based; conditions: SK-MES-1, 96 h; procedure, shortened: as §2
DU-145 = assay: Cytotoxicity against human DU145 cells after 96 hrs by MTT assay; assay type: functional, cell-based; conditions: DU-145, 96 h; procedure, shortened: as §2
HepG2 = assay: Cytotoxicity against human HepG2 cells after 96 hrs by MTT assay; assay type: functional, cell-based; conditions: HepG2, 96 h; procedure, shortened: as §2
MCF7 [12] = assay: Cytotoxicity against human MCF7 cells after 96 hrs by MTT assay; assay type: functional, cell-based; conditions: MCF7, 96 h; procedure, shortened: as §2
HL-60 [13] = assay: Antiproliferative activity against human HL60 cells after 3 days incubation by alamar blue method; assay type: functional
Procedure, shortened: (§3)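 HL-60 and K562 grown in RPMI 1640, MCF-7 in DMEM, each with 10% FCS, penicillin G and streptomycin. Seeded at 4x10⁴ (HL-60, K562) or 2x10⁴ (MCF-7) cells per well with serial compound dilutions, incubated 3 days at 37 °C. Alamar blue added for 3 h at 37 °C in the dark, fluorescence read at ex 544/em 590 nm. IC50 versus untreated controls by linear regression.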

K562 [14] = assay: Antiproliferative activity against human K562 cells after 3 days incubation by alamar blue method; assay type: functional; procedure, shortened: as §3
MCF7 [15] = assay: Antiproliferative activity against human MCF7 cells after 3 days incubation by alamar blue method; assay type: functional; procedure, shortened: as §3
HL-60 [16] = assay: Induction of apoptosis in human HL60 cells by propidium iodide staining based flow cytometric analysis; assay type: functional; conditions: TDE = time-dependent effect
Procedure, shortened: (§4)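 After treatment, cells harvested, fixed in ice-cold 70% ethanol at 4 °C, stained 30 min at 37 °C in the dark with 100 µg/mL propidium iodide plus 10 µg/mL RNase A; 10,000 gated cells analysed at 488 nm with debris excluded; apoptosis followed over time; mean ± S.E.M. of three independent experiments run in triplicate.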

K562 [17] = assay: Induction of apoptosis in human K562 cells by propidium iodide staining based flow cytometric analysis; assay type: functional; procedure, shortened: as §4
MCF7 [18] = assay: Induction of apoptosis in human MCF7 cells by propidium iodide staining based flow cytometric analysis; assay type: functional; conditions: TDE = time-dependent effect; procedure, shortened: as §4

Row | Structure (SMILES) | GI50 [1] [µM] | GI50 (A549) [µM] | GI50 [2] [µM] | GI50 (HOP-62) [µM] | GI50 (NCI-H226) [µM] | GI50 [3] [µM] | GI50 (HCT-15) [µM] | GI50 [4] [µM] | GI50 (MDA-MB-435) [µM] | GI50 (SK-MEL-28 [5]) [µM] | GI50 (OVCAR-3) [µM] | GI50 [6] [µM] | GI50 (SN12C) [µM] | GI50 (TK-10) [µM] | GI50 (MCF7 [7]) [µM] | GI50 (MDA-MB-231) [µM] | GI50 [8] [µM] | GI50 (MDA-MB-468) [µM] | also measured
1 | N#C/C(=C\c1c(-c2ccccc2)[nH]c2ccccc12)S(=O)(=O)c1ccccc1 | 2.2 | 3.7 | 6.2 | 9.3 | 4.1 | 10.9 | 1.1 | 4.6 | 0.288 | 8.3 | 1.4 | 3.6 | 5.2 | 5.6 | 2.2 | 3.8 | 23.6 | 1.9 | 
2 | COC(=O)/C(=C\c1c(-c2ccccc2)[nH]c2ccccc12)S(C)(=O)=O | 4.7 | 5.3 | 8.9 | 10.7 | 5 | 8.8 | 2.4 | 5.1 | 0.671 | 6 | 1.9 | 7.2 | 3.1 | 7.7 | 2.9 | 2.4 | 3.5 | 5.4 | 
3 | COc1ccc2[nH]c(-c3ccccc3)c(/C=C(\C#N)S(=O)(=O)c3ccccc3)c2c1 | 4.7 | 6 | 6.9 | 8.3 | 9.4 | 18.7 | 4 | 7.4 | 1.1 | 6.1 | 5 |  | 7.8 | 17.5 | 3.9 | 7.5 | 7.6 | 4.2 | EC50 (CCRF-CEM): 1.5 µM; EC50 (WIL2-NS): 2.8 µM; EC50 (CCRF-SB): 1.9 µM; EC50 (MRC5): 14 µM; EC50 [9]: 11 µM; EC50 (SK-MEL-28 [10]): 10 µM; EC50 [11]: 12 µM; EC50 (DU-145): 10 µM; EC50 (HepG2): 9.6 µM; EC50 (MCF7 [12]): 12 µM
4 | COc1ccc(-c2[nH]c3ccccc3c2C=C(C#N)C#N)cc1 | 0.578 | 0.7 | 0.656 | 1.2 | 1.1 | 0.751 | 0.593 | 1.8 | 0.128 | 1.2 | 0.265 | 0.518 | 1.2 | 0.925 | 0.347 | 0.562 | 0.241 | 0.418 | Activity (HL-60 [13]): Dose-dependent effect; GI50 (HL-60 [13]; HL-60, 72 h): 1.08 µM; Activity (K562 [14]): Dose-dependent effect; GI50 (K562 [14]; K562, 72 h): 4.78 µM; Activity (MCF7 [15]): Dose-dependent effect; GI50 (MCF7 [15]; MCF7, 72 h): > 10 µM; Activity (HL-60 [16]): tde; Activity (K562 [17]): 44.4%; Activity (K562 [17]; TDE = time-dependent effect): tde; Activity (MCF7 [18]): tde
5 | CCOC(=O)C(=Cc1c(-c2ccccc2)[nH]c2ccccc12)C(=O)OCC | 3.9 | 6.4 | 12.4 | 5.5 | 11.4 | 10.1 | 4.1 | 5.6 | 3.4 | 7.7 | 4.2 | 3.7 | 5.1 | 13.6 | 4.5 | 5.8 | 3.8 | 3.1 | 
